High-throughput results as filed in PubChem.
hIAP inh = human IAP inhibition. P09923. purified IAP, CDP-Star luminescence, 30 min. inhibition, % at 10 µM. hit rate 0.12% among 330,000. AID 2544;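 active = inhibition reaching a set limit with compound at 10 µM in the primary screen, cut at about 35% in these data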;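 note: plate controls were DMSO wells with enzyme for no effect and no-enzyme buffer wells for full effect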
Target sequence (P09923 whole entry, looked up): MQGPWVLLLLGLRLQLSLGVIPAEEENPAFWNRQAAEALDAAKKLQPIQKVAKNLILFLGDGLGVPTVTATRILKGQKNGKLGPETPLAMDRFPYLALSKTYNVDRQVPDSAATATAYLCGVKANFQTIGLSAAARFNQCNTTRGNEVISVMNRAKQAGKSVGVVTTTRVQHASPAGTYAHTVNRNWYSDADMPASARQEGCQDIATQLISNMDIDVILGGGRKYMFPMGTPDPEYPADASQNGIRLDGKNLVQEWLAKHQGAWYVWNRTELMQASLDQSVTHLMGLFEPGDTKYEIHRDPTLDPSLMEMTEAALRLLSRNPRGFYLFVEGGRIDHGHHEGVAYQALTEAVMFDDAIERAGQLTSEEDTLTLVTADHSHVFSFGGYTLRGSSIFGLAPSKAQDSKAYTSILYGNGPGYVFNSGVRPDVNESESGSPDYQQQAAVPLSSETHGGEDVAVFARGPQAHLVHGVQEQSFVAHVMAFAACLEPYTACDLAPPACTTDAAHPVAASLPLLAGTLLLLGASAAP
bIAP activator = intestinal alkaline phosphatase (bovine) activation; AID 1016; hit rate 0.17% among 200,000; activation factor at 20 µM; purified bovine IAP, CDP-star luminescence, 30 min; stronger effect = higher value; fold of DMSO-control signal, blank-subtracted;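 active = activation factor of 2 or more at 20 µM, a signal rise over negative controls twice the positive control's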
bIAP inh = blocks bovine intestinal alkaline phosphatase activity. purified bovine IAP, CDP-star luminescence, 30 min. inhibition, % at 20 µM. 190,000 tested, under 10 active. AID 1019;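 active = over 50% inhibition of intestinal alkaline phosphatase at 20 µM in the single-dose screen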
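System: Purified bovine intestinal alkaline phosphatase (IAP) enzyme | Input: IAP diluted 1/65,000,000 in the well | Also added: CDP-star chemiluminescent phosphatase substrate, 30 µM final | Dosing: 20 µM single dose | Times: Enzyme reaction for 30 min at room temperature | Detection: Luminescence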
hIAP activ = increases human intestinal alkaline phosphatase activity; activation factor at 10 µM; AID 2524; hit rate 0.16% among 330,000; purified human IAP, CDP-Star luminescence, 30 min; stronger effect = higher value; 1 = vehicle-only enzyme, 0 = enzyme-free background; P09923;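 active = activation factor of the enzyme at least 2-fold when tested at 20 µM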
mIAP inh = mouse IAP inhibition | purified mouse IAP, CDP-Star luminescence, 30 min | inhibition, % at 10 µM | hit rate 0.2% among 330,000;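 active = inhibition of at least 40% at 10 µM in the primary screen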;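 note: plate controls were DMSO with enzyme for no effect and no enzyme wells for full effect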
mIAP activ = increases mouse intestinal alkaline phosphatase activity. hit rate 0.24% among 330,000. activation factor at 10 µM. AID 2805. muIAP, CDP-Star luminescence, 30 min; stronger effect = higher value; 1 = vehicle-only enzyme signal, 0 = enzyme-free wells;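 active = activation factor of at least 2 at 20 µM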
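System: Mouse IAP enzyme | Also added: CDP-Star substrate | Dosing: Compounds dispensed in DMSO | Schedule: 30 min enzyme-substrate-compound incubation at room temperature | Technique: Chemiluminescence readout | Control set: DMSO-only wells and no-enzyme negative control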
hIAP act confirm = human IAP activation confirmation; hit rate 10% among 880; purified IAP, CDP-Star luminescence, 30 min; stronger effect = lower value; shares compounds with hIAP activ; activation (%Activity, negative = activation), % at 8.3 µM;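 active = at least twofold enzyme activation in any of six single-dose repeats, which the averaged readout prints as negative percent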
An asterisk follows results filed as active; . = no result given. Shown are actives, neighbours in structure and some others; about 0.79% of the full set was active somewhere.

SMILES	hIAP inh	bIAP activator	bIAP inh	hIAP activ	mIAP inh	mIAP activ	hIAP act confirm
CC1CCCN(CC(=O)Nc2ccc(S(=O)(=O)N3CCCC3)cc2)C1 (stereo unspecified)	0.7	.	.	0.993	-0.5	1	.
CCN(CC)S(=O)(=O)c1ccc(N2CCN(C)CC2)c(NC(=O)CSCC(=O)Nc2cccc(C)c2)c1	-7.5	.	.	1.07	-0.2	1	.
COc1ccccc1NC(=O)C1CCN(C(=O)c2ccco2)CC1	10.6	.	.	0.894	-1.2	1.01	.
CN(C)c1ccc(CN(Cc2ccco2)C(=O)c2ccco2)cc1	6.8	.	.	0.932	-10.7	1.11	.
Cc1ccc(/C=N/NC(=O)c2nnn(-c3nonc3N)c2CSc2ccc(Cl)cc2)o1	-30.9	.	.	1.31	12.4	0.876	.
Brc1cccc(OCCCNC2CCCC2)c1	-16.2	.	.	1.16	-1.2	1.01	.
O=C(CS(=O)(=O)c1ccc(Cl)cc1)NCc1ccccc1	1.6	.	.	0.984	4.1	0.959	.
COc1ccc(-n2ccn(CC(=O)Nc3ccc(OC)cc3OC)c(=O)c2=O)cc1	43.8*	.	.	0.562	-1.3	1.01	-0.5
COc1ccc(NC(=O)c2cc(-c3ccc(C)cc3O)n[nH]2)c(OC)c1	-106.0	.	.	2.06*	1.9	0.981	-37.1
CC(C)NC(=O)c1ccc(COc2ccc(C(C)(C)C)cc2)o1	-11.4	.	.	1.11	-2.6	1.03	.
Cc1nc2c3ccccc3nc(NNC(=O)CCC(=O)N3CCCC(C)C3)n2n1 (stereo unspecified)	-154.0	.	.	2.54*	13.7	0.863	-41.6*
COc1cc(/C=C2\Oc3cc(O)ccc3C2=O)ccc1O	45.5*	.	.	0.545	20.1	0.799	10.5
CCOC(=O)c1ccc(NC(=O)c2nc[nH]c2C(=O)N[C@@H](CC(C)C)C(=O)OC(C)(C)C)cc1	-102.8	.	.	2.03*	3.0	0.97	14.5
O=C(CSc1nnc(Cc2ccccc2)n1-c1ccccc1)NNC(=O)Cc1ccccc1	-114.3	1.6	-61.3	2.14*	-0.4	1	-45.6
CC(NC(=S)NC1CCCCC1)c1ccc(C(C)(C)C)cc1 (stereo unspecified)	-132.8	.	.	2.33*	-431.3	5.31*	-20.5
COc1cccc(/C=N/NC(=O)N/N=C/c2cccc(OC)c2O)c1O	-151.1	.	.	2.51*	19.1	0.809	3.8
COC(=O)c1ccccc1NC(=O)Nc1ccc2c(c1)OCO2	4.8	0.9	13.2	0.952	-0.7	1.01	.
CC(=O)Nc1ccc(C=NNc2ccc([N+](=O)[O-])cc2S(=O)(=O)Nc2ccccc2C(=O)O)cc1	10.7	.	.	0.893	32.5	0.675	.
O=C(NCc1ccc2c(c1)OCO2)c1cc(-c2cc(Cl)ccc2O)n[nH]1	-108.1	.	.	2.08*	-27.5	1.27	17.5
O=C(NCc1ccncc1)C1CCCN(S(=O)(=O)c2cc(Cl)ccc2Cl)C1 (stereo unspecified)	-12.3	.	.	1.12	0.0	1	.
O=C(N/N=C/c1ccccn1)c1cc(C2CC2)[nH]n1	-110.3	1.6	-59.3	2.1*	20.8	0.792	-22.4
CC[n+]1c(/C=C/c2c[nH]c3ccccc23)ccc2cc(C)ccc21	36.4*	0.7	29.9	0.636	31.0	0.69	-85.7*
Cc1cc(C)cc(NC(=S)N2CCCC2)c1	35.6*	.	.	0.644	-0.2	1	-26.7
O=C(c1ccco1)N(Cc1ccc(Cl)cc1)Cc1ccco1	38.0*	.	.	0.62	-2.1	1.02	-43.1
O=C1C2C3C=CC(C3)C2C(=O)N1c1n[nH]c(-c2cccnc2)n1 (stereo unspecified)	66.3*	0.8	16.9	0.337	-1.7	1.02	-82.5*
SMILES	hIAP inh	bIAP activator	bIAP inh	hIAP activ	mIAP inh	mIAP activ	hIAP act confirm
CCN(CC(=O)NCc1ccco1)S(=O)(=O)c1ccc(OC)cc1	-5.0	.	.	1.05	-6.6	1.07	.
O=C(CC(=O)NC1CCCCC1)N/N=C/c1ccccc1[N+](=O)[O-]	-4.1	.	.	1.04	1.1	0.989	.
O=C(N/N=C/c1ccc(O)c(O)c1)c1cc(-c2ccccc2)nc2ccccc12	77.6*	.	.	0.224	28.6	0.714	26.6
CNc1ccc(S(=O)(=O)NCC(=O)NCCCc2ccccc2)cc1[N+](=O)[O-]	35.1*	.	.	0.649	-8.9	1.09	4.8
CCOC(=O)C1=C(c2ccccc2)N=c2s/c(=C\c3cccc(O)c3)c(=O)n2C1c1cccs1 (stereo unspecified)	19.8	1	-1.3	0.802	7.6	0.924	.
O=C(Nc1cccc(-c2cccc(F)c2)c1)C1CCN(C2CCOCC2)CC1	-185.2	.	.	2.85*	-94.0	1.94	1.7
Cc1ccc(-n2nc3c(c2NC(=O)c2ccco2)CS(=O)C3)cc1 (stereo unspecified)	10.4	.	.	0.896	2.6	0.974	.
O=C(Nc1ncn[nH]1)c1ccc(Cl)c(S(=O)(=O)N2CCCCCC2)c1	-137.3	1.4	-36.4	2.37*	7.1	0.929	-13.6
C1CCN(C2CCN(c3nc4nonc4nc3N3CCSCC3)CC2)C1	12.9	1.1	-12.5	0.871	7.2	0.928	.
Cn1c(CNC(=O)CCNC(=O)c2cccc(Br)c2)cc(=O)n(C)c1=O	36.9*	.	.	0.631	5.1	0.949	0.9
CCCSc1nnc(NC(=O)CSc2sc3c(O)cc(=O)[nH]c3c2C#N)s1	3.6	.	.	0.964	33.1	0.669	.
CCOc1ccccc1NC(=O)c1cnc(NS(=O)(=O)c2ccccc2)nc1	1.3	.	.	0.987	5.7	0.943	.
NC(=O)c1ccc(NC(=O)C2CCCC2)cc1	-158.0	.	.	2.58*	-7.5	1.07	-40.2*
CC(/C=N/NC(=O)c1n[nH]c2c1CCC2)=C\c1ccccc1	-51.8	1	1.5	1.52	1.7	0.983	.
COc1cccc(C(=O)NC2CC3CCCC(C2)N3CC(=O)Nc2ccccc2C(F)(F)F)c1 (stereo unspecified)	4.6	.	.	0.954	-4.7	1.05	.
COc1ccc(S(=O)(=O)Nc2cc(Sc3ncn[nH]3)c(O)cc2C)cc1	-3.6	.	.	1.04	36.4	0.636	.
Nc1oc2ccccc2c(=O)c1C=O	72.7*	0.9	7.0	0.273	11.1	0.889	15.5
CC(C)(C)OC(=O)N1CCN(C(=O)c2[nH]cnc2C(=O)Nc2nccs2)CC1	-121.8	.	.	2.22*	1.1	0.989	-27.6
COc1ccccc1CNC(=O)c1cc(S(=O)(=O)N2CCOCC2)cn1C	1.5	.	.	0.985	12.3	0.877	.
O=C(/C=C/c1cccs1)NC(=S)NNC(=O)c1ccccc1O	-136.7	1.3	-34.5	2.37*	30.5	0.695	27.9
CN(CC(=O)Nc1ccccc1F)CC(=O)Nc1ccc(F)c(F)c1F	-111.0	1.5	-45.1	2.11*	-2.6	1.03	51.6
Cc1ccc(-c2ocnc2C(=O)N2CCOCC2)cc1	1.9	.	.	0.981	-7.6	1.08	.
COc1cc(/C=C2\SC(=S)N(NC(=O)c3cccc(O)c3)C2=O)ccc1O	26.1	.	.	0.739	28.6	0.714	.
